A short description of data set [1]: Aqueous solubility, shake flask method in water. Particulars: for solubility at 24 h: water, 25 °C, thermodynamic from solid. It is filed as physicochemical. The procedure, abridged: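 Excess solid test compound was added to 0.5 mL water pre-equilibrated at 25 °C and shaken in a water bath at 25 ± 0.5 °C and 75 rpm for 24 h. Aliquots were centrifuged, and the supernatant was filtered and assayed for drug content. Analysis was by HPLC on a C18 column with 15 mM phosphate (pH 2.5)/1% acetonitrile and fluorescence detection (ex 270, em 380). Runs were in duplicate.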

Data set [2] is described as follows: Solution. It is filed as physicochemical.
Data set [3] is described as follows: Stability in ocular tissue homogenates: cornea. Particulars: rabbit, corneal homogenate supernatant, pH 7.4. In kind it is in vitro ADME.
Data set [4] in a line: Stability in ocular tissue homogenates: iris-ciliary body. In kind it is in vitro ADME. Particulars: rabbit, iris-ciliary body homogenate supernatant, pH 7.4.
Data set [5] is described as follows: Stability in vitreous humor. It is filed as in vitro ADME, rabbit. Particulars: for Apparent first order rate constant (k*): Vitreous Humor used as such, 37 °C, overall observed degradation; for half-life at 10 μg/mL: rabbit, vitreous humor (used as such).
The nature of data set [6]: Stability in ocular tissue homogenates: retina/choroid. Particulars: rabbit, retina/choroid homogenate supernatant, pH 7.4. It is filed as in vitro ADME.
The nature of data set [7]: Hydrolysis in DPBS transport media. Particulars: pH 7.4. In kind it is physicochemical.
Data set [8] has as its target T1, amino acid transporter B^0,+ (Oryctolagus cuniculus, UniProt G1T8K9).
T1 sequence (G1T8K9 1-637): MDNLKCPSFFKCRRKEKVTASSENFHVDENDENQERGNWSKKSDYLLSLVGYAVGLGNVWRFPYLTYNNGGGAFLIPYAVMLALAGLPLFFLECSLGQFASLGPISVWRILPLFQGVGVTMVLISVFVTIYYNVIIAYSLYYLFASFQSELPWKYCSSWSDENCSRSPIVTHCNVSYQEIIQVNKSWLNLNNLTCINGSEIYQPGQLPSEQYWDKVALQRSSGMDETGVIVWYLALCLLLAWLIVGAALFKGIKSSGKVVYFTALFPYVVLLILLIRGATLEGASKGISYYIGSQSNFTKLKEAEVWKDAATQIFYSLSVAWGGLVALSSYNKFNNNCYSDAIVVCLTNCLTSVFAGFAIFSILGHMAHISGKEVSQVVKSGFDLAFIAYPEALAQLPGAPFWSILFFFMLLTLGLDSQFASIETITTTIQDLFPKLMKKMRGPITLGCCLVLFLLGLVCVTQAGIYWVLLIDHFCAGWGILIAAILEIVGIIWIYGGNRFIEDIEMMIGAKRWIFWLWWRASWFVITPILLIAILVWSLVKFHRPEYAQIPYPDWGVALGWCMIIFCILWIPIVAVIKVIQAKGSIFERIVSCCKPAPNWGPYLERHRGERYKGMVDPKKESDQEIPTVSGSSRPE
Put plainly: Transcorneal transport mechanism studies. In kind it is in vitro ADME, rabbit. Particulars: for Substrate of the corneal amino acid transporter B^0,+: concluded from rabbit corneal permeability with and without inhibitors.

The subject of data set [9] is B^o,+. Particulars: a substrate of B^o,+; cited from earlier work.
In data set [10] the test system is amino acid transporter B^0,+. As to conditions: xenopus laevis oocytes; cited from earlier work.
For data set [11] the following is noted: cited from earlier work.

Structures are written as SMILES. Several values for one entry are separate records, joined by “and”; a condition that tells them apart may be missing. Identical values can stand only once. Entries after “also recorded” stand apart in the source; their conditions may differ.

The source of these data is PMC2664401 (Pharmaceutical research, 2008).

For the compound `Cl.Nc1nc2c(ncn2COCCOC(=O)[C@@H](N)CC(=O)O)c(=O)[nH]1` [L-Asp-ACV, (S)-3-amino-4-(2-((2-amino-6-oxo-1H-purin-9(6H)-yl)methoxy)ethoxy)-4-oxobutanoic acid-HCl], the solubility at 24 h in data set [1] is 3840 µg/mL and 10200 µM. The half-life at 50 μg/mL is 5.6 ± 0.2 h in data set [2] (borate buffer, pH 9); 627 ± 31 h in data set [2] (hydrochloride buffer, pH 1.2); 32 ± 0.4 h in [2] (phosphate buffer, pH 7); 371 ± 16 h in [2] (phthalate buffer, pH 3); 262 ± 4 h in data set [2] (phthalate buffer, pH 5). Moreover, the half-life at 10 μg/mL stood at 4.83 ± 0.203 h in data set [3], 2.23 ± 0.085 h in data set [4], 2.76 ± 0.065 h in data set [5] and 0.86 ± 0.0267 h in data set [6]. Besides, the “Apparent first order rate constant (k*)” value in data set [5] was 4.2 ± 0.1 ×10^3, min^−1. Besides, the half-life in data set [7] (buffer) is 5.1 ± 0.1 h. Moreover, the “Effect of glutamic acid on transcorneal transport” value in [8] (L-Glutamic acid 1 mM, pH 5) was “not inhibited; also recorded: failed to inhibit”. The “Substrate of the corneal amino acid transporter B^0,+” value in data set [8] is “is a substrate”. Also, the “Transcorneal permeability in the presence of BCH” value in [8] (male, New Zealand albino, rabbit, 3 h) is recorded as 2.66±0.21 × 10^−6 cm.s^−1.

Take `Nc1nc2c(ncn2COCCOC(=O)C(N)Cc2ccccc2)c(=O)[nH]1` (stereo not shown) [phenylalanine-ACV]: in data set [9], the “Transport of [^3H]-L-Arginine in the presence of prodrug” value is “decreased transport”.

Consider `Cl.Nc1nc2c(ncn2COCCOC(=O)[C@H](N)CC(=O)O)c(=O)[nH]1` [D-Asp-ACV, (R)-3-amino-4-(2-((2-amino-6-oxo-1H-purin-9(6H)-yl)methoxy)ethoxy)-4-oxobutanoic acid-HCl], for which the “Solubility, fold higher than that of ACV” value in data set [1] (relative to ACV) is “about 2 fold”. For the same compound, the solubility at 24 h in data set [1] was 3850 µg/mL and 10200 µM. Moreover, the half-life at 10 μg/mL in data set [3] is 3.73 ± 0.21 h; in [4], 2.32 ± 0.168 h; in data set [5] it was 2.34 ± 0.252 h; in data set [6], 20 ± 1.47 h. Further, the “Apparent first order rate constant (k*)” value in data set [5] is 5 ± 0.5 ×10^3, min^−1. In [7] (DPBS), this compound gave a half-life of 5.6 ± 0.2 h. Besides, in [8], the “Substrate of the corneal amino acid transporter B^0,+” value is given as “not a substrate”.

For `Nc1nc2c(ncn2COCCOC(=O)C[C@H](N)C(=O)O)c(=O)[nH]1` [acyclovir-L-aspartate β-ester], the “Transport by the amino acid transporter B^0,+” value in [10] is recorded as “is transported”.

On to `Nc1nc2c(ncn2COCCO)c(=O)[nH]1` [ACV, acyclovir, reference compound], for which the solubility at 24 h in [1] is 1200 µg/mL and 5300 µM. Moreover, the “saturation solubility in water” value in [11] is 1200 µg/mL.

As a reminder, the solubility is the concentration that dissolves in the medium under given conditions. A higher solubility goes with a readily soluble substance. By half-life is commonly meant how long it takes for the measured level to halve. Lower therefore signals fast loss.
